In brackets after ≈: the same amount, converted by molar mass. Activity calls are given as the source filed them. No cut-off for these calls is given here.
Key:
[1] = Inhibition of chymotryptic-like activity of human 20S proteasome using Suc-LLVY-AMC as substrate measured every min over 30 mins by fluorescence assay
THP-1 [2] = assay: Cytotoxicity against bortezomib-resistant human THP1 cells assessed as cell viability at 10 uM after 72 hrs by MTS assay relative to vehicle-treated control; format: functional; details: for viability at 10 µM: THP-1, 72 h, read-out: Activity
Method in brief: (§1)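 THP-1 cells in RPMI-1640 with 10% FBS, penicillin/streptomycin, 1 mM sodium pyruvate and 0.2 mM L-glutamine at 37°C, 5% CO2. […] Compound in DMSO, final 10 μM, 0.5% DMSO, 72 h. MTS (CellTiter 96 AQueous One) read at 490 nm, background-subtracted, as % of vehicle.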

THP-1 [3] = assay: Cytotoxicity against wild type human THP1 cells assessed as cell viability at 10 uM after 72 hrs by MTS assay relative to vehicle-treated control; format: functional; details: THP-1, 72 h, read-out: Activity; method in brief: as §1
[4] = Inhibition of NFkappaB-mediated gene transcription in human HeLa cells after 1 hr by Dual-Glo luciferase reporter assay; format: cell-based
[5] = Solubility of the compound in dextrose-water solution at pH 6.5 after 5 mins; format: physicochemical; details: buffer, pH 6.5, 5 min
Method in brief: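 1 mL of 5% dextrose in water is brought to pH 6.5 with 3 μl 2 N HCl. Solid is added in 0.5 mg portions, then 0.1 mg near saturation. Each addition is vortexed 40 s and sonicated 30 s at 37.5°C, then held 5 min at 37.5°C and judged visually.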

[6] = Inhibition of 20S proteasome (unknown origin); parameters: species or system Homo sapiens
THP-1 [7] = assay: Cytotoxicity against wild type human THP1 cells assessed as cell viability at 0.5 uM after 72 hrs by MTS assay relative to vehicle-treated control; details: THP-1, 72 h, read-out: Activity
THP-1 [8] = assay: cells; details: Homo sapiens, THP-1, 72 h, read-out: Activity
Homo sapiens [9] = organism: Homo sapiens; assay: Non-competitive inhibition of chymotryptic-like activity of human 20S proteasome using Suc-LLVY-AMC as substrate at 1.25 to 5 uM
Method in brief: (§2)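 Kinetics: purified human 20S proteasome with vehicle or inhibitor at 1.25, 2.5 or 5 μM across varying Suc-LLVY-AMC concentrations. Velocity is followed by AMC fluorescence as in the activity assay. Vmax and Km come from Michaelis-Menten fits with a Lineweaver-Burk plot.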

Homo sapiens [10] = organism: Homo sapiens; assay: Non-competitive inhibition of chymotryptic-like activity of human 20S proteasome using Suc-LLVY-AMC as substrate; method in brief: as §2

Row | SMILES | IC50 [1] [nM] | further results
1 | CCOC(=O)[C@]1(c2ccccc2)N=C(c2ccccc2)N(Cc2ccccc2)[C@@H]1c1ccco1 | 6130 | –
2 | CCOC(=O)[C@]1(c2ccccc2)N=C(c2ccccc2)N(C(=O)c2ccccc2)[C@@H]1c1ccccc1 | > 10000 | –
3 | CCOC(=O)[C@]1(c2ccccc2)N=C(c2ccccc2)N(Cc2ccccc2)[C@@H]1c1ccc(C(F)(F)F)cc1 | 4810 | –
4 | CCOC(=O)[C@]1(c2ccccc2)N=C(c2ccc(OC)cc2)N(Cc2ccccc2)[C@@H]1c1ccc(N)cc1 (racemic) | 1970 | viability at 10 µM (THP-1 [2]): 98%; viability at 10 µM (THP-1 [3]): 44%
5 | CCOC(=O)[C@]1(c2ccccc2)N=C(c2ccccc2)N(Cc2ccccc2)[C@@H]1c1ccc(Cl)cc1 | 2230 | –
6 | c1ccc(CN2CCN=C2c2ccccc2)cc1 | > 10000 | IC50 [4]: > 10000 nM
7 | CCOC(=O)[C@]1(c2ccccc2)N=C(c2ccc(OC)cc2)N(Cc2ccccc2)[C@@H]1c1ccc(NS(=O)(=O)c2ccccc2)cc1 (racemic) | 580 | –
8 | CCOC(=O)[C@]1(c2ccccc2)N=C(c2ccc(OC)cc2)N(Cc2ccccc2)[C@@H]1c1ccc(NS(=O)(=O)Cc2ccccc2)cc1 | 1080 | –
9 | CCOC(=O)[C@]1(c2ccccc2)N=C(c2ccccc2)N(Cc2ccco2)[C@@H]1c1ccccc1 | 7040 | –
10 | CCOC(=O)[C@]1(c2ccccc2)N=C(c2ccccc2)N(C(C)=O)[C@@H]1c1ccccc1 | > 10000 | –
11 | c1ccc(CN2C(c3ccccc3)=N[C@@H](c3ccccc3)[C@H]2c2ccccc2)cc1 | > 10000 | IC50 [4]: > 10000 nM
12 | CCOC(=O)[C@]1(c2ccccc2)N=C(c2ccc(Br)cc2)N(Cc2ccccc2)[C@@H]1c1ccccc1 (racemic) | 3190 | –
13 | NC(=O)[C@]1(c2ccccc2)N=C(c2ccccc2)N(Cc2ccccc2)[C@@H]1c1ccccc1 | > 10000 | IC50 [4]: > 20000 nM
14 | CCOC(=O)[C@]1(c2ccccc2)N=C(c2ccc(OC)cc2)N(Cc2ccccc2)[C@@H]1c1ccc(NS(=O)(=O)C2CC2)cc1 (racemic) | 910 | –
15 | CCOC(=O)[C@]1(c2ccccc2)N=C(c2ccccc2)N(Cc2ccc(Cl)cc2)[C@@H]1c1ccccc1 | 2020 | solubility [5]: < 500 µg/mL
16 | CCOC(=O)[C@]1(c2ccccc2)N=C(c2ccccc2)N(Cc2ccc(F)cc2)[C@@H]1c1ccccc1 | 3710 | –
17 | CCOC(=O)[C@]1(c2ccccc2)N=C(c2ccc(OC)cc2)N(Cc2ccccc2)[C@@H]1c1ccccc1 (racemic) | 1270 | –
18 | CCOC(=O)[C@]1(c2ccccc2)N=C(c2ccccc2)N(Cc2ccc(Br)cc2)[C@@H]1c1ccccc1 | 1900 | solubility [5]: < 500 µg/mL
19 | CCOC(=O)[C@]1(c2ccccc2)N=C(c2ccc(OC)cc2)N(Cc2ccccc2)[C@@H]1c1ccc(NS(=O)(=O)N(C)C)cc1 (racemic) | 1220 | –
20 | CCOC(=O)[C@]1(c2ccccc2)N=C(c2ccccc2)N(Cc2ccccc2)[C@@H]1c1ccc(NCc2ccccc2)cc1 (racemic) | 470 | –
21 | CC(C)C[C@H](NC(=O)[C@H](Cc1ccccc1)NC(=O)c1cnccn1)B(O)O [BORTEZOMIB] | – | IC50 [6]: 5 nM; viability at 0.5 µM (THP-1 [7]): < 5%; viability at 0.5 µM (THP-1 [8]): 68%
22 | CCOC(=O)[C@]1(c2ccccc2)N=C(c2ccccc2)N(Cc2ccccc2)[C@@H]1c1ccc(NS(=O)(=O)c2ccccc2)cc1 (racemic) | 1080 | –
23 | CCOC(=O)[C@]1(c2ccccc2)N=C(c2ccc(OC)cc2)N(Cc2ccccc2)[C@@H]1c1ccc(NCc2ccc(O)cc2)cc1 (racemic) | 540 | viability at 10 µM (THP-1 [2]): 36%; viability at 10 µM (THP-1 [3]): 23%

Row | SMILES | IC50 [1] [nM] | further results
24 | COC(=O)[C@]1(c2ccccc2)N=C(c2ccccc2)N(Cc2ccccc2)[C@@H]1c1ccccc1 | 5400 | IC50 [4]: 7500 nM
25 | CCOC(=O)[C@]1(c2ccccc2)N=C(c2ccccc2)N(Cc2ccccc2)[C@@H]1c1ccc([N+](=O)[O-])cc1 | 6710 | –
26 | CCOC(=O)[C@]1(c2ccccc2)N=C(c2ccc(OC)cc2)N(Cc2ccccc2)[C@@H]1c1ccc(NCC2CCCCC2)cc1 (racemic) | 130 | viability at 10 µM (THP-1 [2]): 5%; viability at 10 µM (THP-1 [3]): 4%
27 | CCOC(=O)[C@]1(c2ccccc2)N=C(c2ccc(OC)cc2)N(Cc2ccccc2)[C@@H]1c1ccc(NS(=O)(=O)c2ccc(OC)cc2OC)cc1 (racemic) | 530 | –
28 | CCOC(=O)[C@]1(c2ccccc2)N=C(c2ccccc2)N(Cc2ccccc2)[C@@H]1c1ccc(S(C)(=O)=O)cc1 (racemic) | > 10000 | –
29 | CCOC(=O)[C@]1(c2ccccc2)N=C(c2ccccc2)N(S(=O)(=O)c2ccc(C)cc2)[C@@H]1c1ccccc1 | > 10000 | –
30 | CCOC(=O)[C@]1(c2ccccc2)N=C(c2ccccc2)N(Cc2ccc(OC)cc2)[C@@H]1c1ccccc1 | 2730 | –
31 | CCOC(=O)[C@]1(c2ccccc2)N=C(c2ccccc2)N(Cc2ccccc2)[C@@H]1c1ccc(N)cc1 | 3520 | –
32 | CCOC(=O)[C@]1(c2ccccc2)N=C(c2ccccc2)N[C@@H]1c1ccccc1 | > 10000 | –
33 | c1ccc(CN2C(c3ccccc3)=N[C@H](c3ccccc3)[C@H]2c2ccccc2)cc1 | 1400 | IC50 [4]: 4600 nM
34 | O=C(OCCO)[C@]1(c2ccccc2)N=C(c2ccccc2)N(Cc2ccccc2)[C@@H]1c1ccccc1 (racemic) | 3200 | IC50 [4]: 10900 nM
35 | c1ccc(Cn2c(-c3ccccc3)nc(-c3ccccc3)c2-c2ccccc2)cc1 | > 10000 | IC50 [4]: > 10000 nM
36 | CCOC(=O)[C@]1(c2ccccc2)N=C(c2ccc(OC)cc2)N(Cc2ccccc2)[C@@H]1c1ccc(NCc2cc(OC)c(OC)c(OC)c2)cc1 (racemic) | 370 | viability at 10 µM (THP-1 [2]): 34%; viability at 10 µM (THP-1 [3]): 24%
37 | CCOC(=O)[C@]1(c2ccccc2)N=C(c2ccc(OC)cc2)N(Cc2ccccc2)[C@@H]1c1ccc(NCc2ccccc2)cc1 (racemic) | – | viability at 10 µM (THP-1 [2]): 19%; viability at 10 µM (THP-1 [3]): 4%; inhibition (Homo sapiens [9]): Active
38 | CCOC(=O)[C@]1(c2ccccc2)N=C(c2ccccc2)N(Cc2ccccc2)[C@@H]1c1ccccc1 | 2580 | Activity (THP-1 [2]): Active; inhibition (Homo sapiens [10]): Active; solubility [5]: 1910 µg/mL (≈ 4150 µM); IC50 [4]: 2500 nM
39 | CCOC(=O)[C@]1(c2ccccc2)N=C(c2ccccc2)N(Cc2ccccc2)[C@@H]1c1ccc(SC)cc1 (racemic) | 2770 | –
40 | CCOC(=O)[C@]1(c2ccccc2)N=C(c2ccc(OC)cc2)N(Cc2ccccc2)[C@@H]1c1ccc(NC(=N)N)cc1 (racemic) | 630 | –
41 | CCOC(=O)[C@]1(c2ccccc2)N=C(c2ccc(OC)cc2)N(Cc2ccccc2)[C@@H]1c1ccc(C(N)=O)cc1 (racemic) | > 10000 | –
42 | CCOC(=O)[C@]1(c2ccccc2)N=C(c2ccccc2)N(Cc2ccccc2)[C@@H]1c1ccncc1 | > 10000 | –
43 | CCOC(=O)[C@]1(c2ccccc2)N=C(c2ccc(OC)cc2)N(Cc2ccccc2)[C@@H]1c1ccc(NC(=O)c2ccccc2)cc1 (racemic) | 1440 | –
44 | CCOC(=O)[C@]1(c2ccccc2)N=C(c2ccc(OC)cc2)N(Cc2ccccc2)[C@@H]1c1ccc(C#N)cc1 (racemic) | > 10000 | –
45 | O=C(OCc1ccccc1)[C@]1(c2ccccc2)N=C(c2ccccc2)N(Cc2ccccc2)[C@@H]1c1ccccc1 | 2400 | IC50 [4]: 3500 nM
46 | CCOC(=O)[C@]1(c2ccccc2)N=C(c2ccc(OC)cc2)N(Cc2ccccc2)[C@@H]1c1ccc(NC(C)=O)cc1 (racemic) | 2170 | –

Source: ChEMBL document CHEMBL2406988, “Inhibition of the human proteasome by imidazoline scaffolds” (J Med Chem, 2013)
